Experimental findings from ChEMBL document CHEMBL2406978, “A novel one-pot synthesis and preliminary biological activity evaluation of cis-restricted polyhydroxy stilbenes incorporating protocatechuic acid and cinnamic acid fragments” (2013) are described below.

The target of assay [1] is T1, Tyrosinase (Agaricus bisporus) (UniProt O42713).
T1 sequence (whole entry): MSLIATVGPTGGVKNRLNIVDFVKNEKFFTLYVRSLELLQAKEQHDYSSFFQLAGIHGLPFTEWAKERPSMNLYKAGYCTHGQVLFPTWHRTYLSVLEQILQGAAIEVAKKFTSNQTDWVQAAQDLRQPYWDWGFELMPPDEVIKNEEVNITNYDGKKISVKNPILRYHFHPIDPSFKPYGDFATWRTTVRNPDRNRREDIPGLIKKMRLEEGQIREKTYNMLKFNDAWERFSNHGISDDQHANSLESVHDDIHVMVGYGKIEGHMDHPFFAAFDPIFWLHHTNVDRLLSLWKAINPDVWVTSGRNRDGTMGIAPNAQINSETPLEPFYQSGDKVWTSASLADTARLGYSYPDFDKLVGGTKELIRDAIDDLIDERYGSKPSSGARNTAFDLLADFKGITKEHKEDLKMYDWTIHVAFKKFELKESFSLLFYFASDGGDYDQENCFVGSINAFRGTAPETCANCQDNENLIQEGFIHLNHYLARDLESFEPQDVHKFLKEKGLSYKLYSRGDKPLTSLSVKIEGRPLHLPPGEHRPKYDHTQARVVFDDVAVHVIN
Nature of the assay: Inhibition of mushroom tyrosinase using L-tyrosine as substrate at 23 uM after 30 mins by spectrophotometric analysis. The method, boiled down:
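Modified dopachrome method with L-tyrosine substrate, in 3 mL total: 1.0 mL 0.1 M phosphate buffer pH 6.8, 1.0 mL 1.5 mM tyrosine, 0.35 mL 0.2 mM inhibitor stock in DMSO, 0.35 mL water, and 0.30 mL mushroom tyrosinase at 192 U/mL. Reference used DMSO in place of inhibitor. Incubated 37 °C for 30 min, read at 475 nm; activity % = B/A × 100 (sample/reference absorbance).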

In a further assay the test system is Candida albicans. In words: […] activity against Candida albicans ATCC 10231 at 50 ug/ml after 24 hrs by agar well diffusion method relative to nystatine. It counts as functional. The settings on record: ATCC 10231, 24 h. On the technique in general: A growth-free zone around the sample is the usual read-out of agar diffusion tests.
The test system of assay [2] is Bacillus spizizenii. In words: Antibacterial activity against Bacillus subtilis ATCC 6633 at 50 ug/ml after 24 hrs by agar well diffusion method. The format is functional.
A further assay deals with Escherichia coli. Nature of the assay: Antibacterial activity against Escherichia coli ATCC 25922 at 50 ug/ml after 24 hrs by agar well diffusion method. The format is functional, organism-based.
For the next assay, the system named is Aspergillus flavus. In words: […] activity against Aspergillus flavus IMI 052104 at 50 ug/ml after 24 hrs by agar well diffusion method relative to control. It counts as functional. The conditions noted are these: IMI 052104, 24 h.
A further assay concerns Pseudomonas aeruginosa. In words: Antibacterial activity against Pseudomonas aeruginosa ATCC 10145 at 50 ug/ml after 24 hrs by agar well diffusion method. The format is functional, organism-based.
Assay [3] has as its system Radical scavenging activity. In words: Antioxidant activity assessed as DPPH free radical scavenging activity at 3.3 uM measured every 10 mins. The format is functional. The method, boiled down: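 Compound in methanol (0.5 mL) was added to 0.5 mL of 100 µM DPPH• stock solution, with a final compound level of 3.3 µM and DPPH•/substrate molar ratio 15 (radical in excess). Absorbance at 518 nm was read every 10 min until equilibrium. Methanol served as blank and caffeic acid as reference.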
For orientation: Loss of DPPH colour is used to gauge radical scavenging.

A further assay has as its system Aspergillus niger. Nature of the assay: […] activity against Aspergillus niger A3 at 50 ug/ml after 24 hrs by agar well diffusion method relative to control. The settings on record: A3, 24 h. It counts as functional.
Assay [4] relates to Fusarium graminearum. Nature of the assay: […] activity against Fusarium graminearum ATCC 24373 at 50 ug/ml after 24 hrs by agar well diffusion method relative to control. It counts as functional. The settings on record: ATCC 24373, 24 h.
The test system of a further assay is Staphylococcus aureus. Nature of the assay: Antibacterial activity against Staphylococcus aureus ATCC 25923 at 50 ug/ml after 24 hrs by agar well diffusion method. The format is functional, organism-based.
The subject of assay [5] is Bacillus spizizenii. Nature of the assay: Antibacterial activity against Bacillus subtilis ATCC 6633 at 50 ug/ml after 24 hrs by agar well diffusion method relative to amikacin. It counts as functional. The conditions noted are these: ATCC 6633, 24 h. The method, boiled down:
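Agar well diffusion on dried overlays of each test strain. Wells of 7 mm received 100 µL of sample at 0.5 mg/mL in DMSO, with DMSO wells as negative control. Positive controls were an amikacin 30 µg disc for bacteria and 100 µL nystatin 10000 IU/mL for C. albicans. Plates were held 60 min at 4 °C for diffusion, then incubated 24 h at 30 or 37 °C. Inhibition zones were measured in mm, in triplicate, and growth inhibition was expressed relative to the positive control.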

For assay [6], the system named is Fusarium graminearum. Nature of the assay: […] activity against Fusarium graminearum ATCC 24373 at 0.17 umol/ml after 24 hrs by agar well diffusion method relative to control. It counts as functional, organism-based.

The source made the active and inactive calls. The calls are words filed in the database; no cut-off is given here.

On to `CC(C)(C)c1cc(/C=C(/C(=O)O)c2cc(O)c(O)cc2C(=O)O)cc(C(C)(C)C)c1O`, for which the inhibition (in general, the share of the control response that was lost under treatment) in assay [1] is “Active”. Besides, the inhibition at 50 µg/mL in the assay on Candida albicans is 40%; in the assay on Aspergillus flavus, 52%; in the assay with Aspergillus niger, 44%; with Fusarium graminearum [4] it was 76%. Also, the inhibition entry in the assay with Bacillus spizizenii [2], in the assay on Escherichia coli, with Pseudomonas aeruginosa and with Staphylococcus aureus was “inactive” throughout. In addition, in assay [3], the result was Active.

Consider `O=C(O)/C(=C/c1ccc(O)cc1)c1cc(O)c(O)cc1C(=O)O`, for which, in [1], the inhibition entry is “Active”. The inhibition at 50 µg/mL in the assay with Candida albicans turned out to be 34%; in the assay with Aspergillus flavus it was 42%; in the assay on Aspergillus niger, 38%; in the assay with Fusarium graminearum [4], 72%. Also, the inhibition entry with Bacillus spizizenii [2], in the assay with Escherichia coli, in the assay on Pseudomonas aeruginosa and in the assay with Staphylococcus aureus was “inactive” throughout. In addition, the result in assay [3] was Active.

In the case of `COc1cc(C(=O)O)c(/C(=C\c2cc(C(C)(C)C)c(O)c(C(C)(C)C)c2)C(=O)O)cc1OC`, the inhibition result in assay [1] was “Active”. The inhibition at 50 µg/mL was determined as 48% with Candida albicans; 44% in the assay with Bacillus spizizenii [5]; 48% in the assay on Aspergillus flavus; 44% with Aspergillus niger; 70% in the assay on Fusarium graminearum [4]. Further, the Activity in assay [3] turned out to be 18%.

Take `Oc1ccc(O)cc1`: the inhibition result in [1] was “Active”.

Take `O=C(O)/C(=C/c1ccc(O)c(O)c1)c1cc(O)c(O)cc1C(=O)O`: the inhibition entry in [1] was “Active”. Also, the inhibition at 50 µg/mL worked out at 45% in the assay on Candida albicans, 42% in the assay with Aspergillus flavus, 37% with Aspergillus niger and 72% with Fusarium graminearum [4]. Also, the inhibition entry in the assay on Bacillus spizizenii [2], in the assay with Escherichia coli, with Pseudomonas aeruginosa and with Staphylococcus aureus was “inactive” each time. Also, the outcome in [3] was Active.

With `O=C(O)c1ccc(O)c(O)c1` [PROTOCATECHUIC ACID], in [1], the inhibition entry was “Active”. Further, the inhibition at 50 µg/mL turned out to be 9% with Aspergillus flavus, 40% with Aspergillus niger and 76% with Fusarium graminearum [4]. Further, the outcome in assay [3] was Active.

As to `O=C(O)/C(=C/c1cc(O)c(O)c(O)c1)c1cc(O)c(O)cc1C(=O)O`, the inhibition entry in assay [1] was “Active”. The inhibition at 50 µg/mL turned out to be 40% with Candida albicans, 42% with Aspergillus flavus, 37% in the assay on Aspergillus niger and 71% in the assay on Fusarium graminearum [4]. The inhibition entry in the assay on Bacillus spizizenii [2], in the assay with Escherichia coli, with Pseudomonas aeruginosa and in the assay with Staphylococcus aureus was “inactive” each time. Further, the result in [3] was Active.

With `O=C(O)/C=C/c1ccc(O)c(O)c1` [CAFFEIC ACID], the inhibition result in [1] was “Active”. In addition, the inhibition at 50 µg/mL in the assay with Aspergillus flavus came to 16%; in the assay with Aspergillus niger it was 35%; in the assay on Fusarium graminearum [4] it was 63%. In addition, the result in assay [3] was Active.

`O=C(O)/C(=C/c1ccccc1)c1cc(O)c(O)cc1C(=O)O`: the inhibition entry (in assay [1]; in the assay with Fusarium graminearum [6]) was “Active” throughout. In addition, the inhibition at 50 µg/mL with Candida albicans turned out to be 40%; with Aspergillus flavus, 43%; in the assay with Aspergillus niger, 34%; with Fusarium graminearum [4], 89%. In addition, the inhibition entry in the assay with Bacillus spizizenii [2], with Escherichia coli, in the assay with Pseudomonas aeruginosa and in the assay on Staphylococcus aureus was “inactive” in each case. Also, the result in assay [3] was Active.
